This note sets out measurements from ChEMBL document CHEMBL1129593, “Halogenated mazindol analogs as potential inhibitors of the cocaine binding site at the dopamine transporter” (J Med Chem, 1996).

Each structure is given as a SMILES string.

The target in assay [1] is T1, Sodium-dependent dopamine transporter (Rattus norvegicus, UniProt P23977). In words: Inhibition of [3H]WIN-35428 binding to the dopamine transporter in rat brain. In kind it is tissue-based. The gist of the method:
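Striatal tissue from male Sprague-Dawley rats (200-250 g), 0.1 mg original wet weight per tube. Nonspecific binding was defined with 30 µM (R)-(-)-cocaine. Stopped by filtration through polyethylenimine-soaked GF/B filters with three ice-cold buffer washes. Equilibrium binding analysis.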

Assay [2] addresses T1, Sodium-dependent dopamine transporter. Nature of the assay: Inhibition of [3H]dopamine uptake at the dopamine transporter in rat striatal tissue. In kind it is functional, tissue-based, Striatum. In a few lines: (§1)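 Crude synaptosomes were made from rat striatum: homogenised in 0.32 M sucrose, spun at 800g for 10 min, then at 27000g for 20 min. They were resuspended in Krebs-Hepes (pH 7.35) containing NaCl, KCl, KH₂PO₄, CaCl₂, MgSO₄, Hepes, glucose, ascorbic acid and nialamide. Preincubated with compound for 10 min at 30 °C, then given [³H]dopamine for 10 min and filtered.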

Assay [3] addresses Sodium-dependent dopamine transporter (Rattus norvegicus) (UniProt P23977). In words: The ratio of uptake/binding at Dopamine transporter. The assay is classed as functional.
For assay [4], the target named is T2, Sodium-dependent serotonin transporter (Rattus norvegicus, UniProt P31652). In words: Compound was tested for inhibition of [3H]citalopram binding at the serotonin transporter in rat fore brain membranes. The assay is classed as cell membranes, Membrane.
The target of assay [5] is Norepinephrine transporter (Rattus norvegicus) (UniProt Q9WTR4). Nature of the assay: Compound was tested for inhibition of [3H]-DMI binding at the Norepinephrine transporter in rat cortical membranes at (10e-5) M. The assay is classed as cell membranes. The following applies: Membrane; concentration not given here.
Assay [6] shares this target. Nature of the assay: Compound was tested for inhibition of [3H]DMI binding at the Norepinephrine transporter in rat cortical membranes at (10e-5) M. The assay is classed as cell membranes. The following applies: Membrane; concentration not given here.
The target of assay [7] is T2, Sodium-dependent serotonin transporter. In words: Compound was tested for inhibition of [3H]5-HT reuptake at Serotonin transporter.
Assay [8] deals with T1, Sodium-dependent dopamine transporter. Nature of the assay: Compound was tested for inhibition of [3H]dopamine uptake at the dopamine transporter in rat […] tissue. In kind it is tissue-based, Striatum. The gist of the method: as §1

T2 sequence (P31652 whole entry): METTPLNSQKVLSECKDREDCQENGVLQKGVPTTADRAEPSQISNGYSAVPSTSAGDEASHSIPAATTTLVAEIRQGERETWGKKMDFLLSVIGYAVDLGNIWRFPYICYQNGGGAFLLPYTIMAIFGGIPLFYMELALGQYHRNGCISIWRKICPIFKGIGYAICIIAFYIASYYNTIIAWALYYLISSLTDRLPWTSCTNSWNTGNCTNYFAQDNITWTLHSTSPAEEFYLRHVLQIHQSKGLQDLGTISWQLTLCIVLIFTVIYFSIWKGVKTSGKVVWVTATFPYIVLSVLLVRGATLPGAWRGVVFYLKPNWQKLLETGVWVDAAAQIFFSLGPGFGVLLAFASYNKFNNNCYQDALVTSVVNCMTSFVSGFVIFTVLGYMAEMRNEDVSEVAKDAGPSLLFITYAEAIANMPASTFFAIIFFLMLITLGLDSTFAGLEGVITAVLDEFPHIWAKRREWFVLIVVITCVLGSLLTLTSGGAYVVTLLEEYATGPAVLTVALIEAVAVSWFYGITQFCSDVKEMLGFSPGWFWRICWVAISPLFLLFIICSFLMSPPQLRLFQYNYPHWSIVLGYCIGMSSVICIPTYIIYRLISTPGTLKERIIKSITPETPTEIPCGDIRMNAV
T1 sequence (P23977 whole entry): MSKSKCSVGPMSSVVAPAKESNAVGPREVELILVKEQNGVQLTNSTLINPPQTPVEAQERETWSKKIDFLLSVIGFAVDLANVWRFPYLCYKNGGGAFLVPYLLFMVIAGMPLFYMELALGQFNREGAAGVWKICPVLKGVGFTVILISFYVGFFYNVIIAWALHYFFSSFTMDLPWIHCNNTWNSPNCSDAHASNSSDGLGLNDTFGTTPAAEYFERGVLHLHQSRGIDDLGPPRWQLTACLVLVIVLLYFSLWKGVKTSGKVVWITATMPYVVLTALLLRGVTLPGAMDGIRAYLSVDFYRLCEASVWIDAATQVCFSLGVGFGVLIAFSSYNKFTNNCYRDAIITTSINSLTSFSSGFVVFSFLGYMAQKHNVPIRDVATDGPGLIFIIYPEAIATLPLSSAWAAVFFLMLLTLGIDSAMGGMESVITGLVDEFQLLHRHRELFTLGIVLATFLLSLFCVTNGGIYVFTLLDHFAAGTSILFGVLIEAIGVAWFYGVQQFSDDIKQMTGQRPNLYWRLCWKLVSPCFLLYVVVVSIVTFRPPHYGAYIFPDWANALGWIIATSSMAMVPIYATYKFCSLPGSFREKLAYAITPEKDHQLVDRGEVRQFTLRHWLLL
Chain of Sodium-dependent dopamine transporter (Rattus norvegicus) (P23977 whole entry): as above
Chain of Norepinephrine transporter (Rattus norvegicus) (Q9WTR4 as listed by the source): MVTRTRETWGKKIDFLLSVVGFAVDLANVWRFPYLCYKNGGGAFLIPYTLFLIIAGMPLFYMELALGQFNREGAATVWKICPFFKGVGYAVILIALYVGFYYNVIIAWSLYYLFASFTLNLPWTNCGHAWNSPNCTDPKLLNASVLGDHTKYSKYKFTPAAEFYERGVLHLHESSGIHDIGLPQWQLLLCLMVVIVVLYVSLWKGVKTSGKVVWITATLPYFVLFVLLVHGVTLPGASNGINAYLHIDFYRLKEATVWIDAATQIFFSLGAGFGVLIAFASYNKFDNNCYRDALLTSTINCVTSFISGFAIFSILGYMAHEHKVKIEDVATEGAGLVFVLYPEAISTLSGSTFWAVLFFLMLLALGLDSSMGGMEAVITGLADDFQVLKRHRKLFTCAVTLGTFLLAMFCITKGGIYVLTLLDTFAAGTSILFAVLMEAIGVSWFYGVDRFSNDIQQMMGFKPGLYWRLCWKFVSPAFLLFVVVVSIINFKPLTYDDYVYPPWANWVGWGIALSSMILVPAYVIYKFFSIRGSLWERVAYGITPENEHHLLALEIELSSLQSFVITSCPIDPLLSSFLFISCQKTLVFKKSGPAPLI

Regarding `OC1(c2ccccc2)c2ccccc2C2=NCCCCN21` (stereo not given), the IC50 in assay [1] was determined as 5.9 nM; in assay [2] it was 11 nM. For the same compound, the Uptake/Binding ratio in assay [3] was 2.
Turning to `OC1(c2ccccc2)c2ccccc2C2=NCCN21` (stereo not given), the values for the IC50 in assay [1] and in assay [2] were 66 nM and 124 nM, respectively. Further, the Uptake/Binding ratio in assay [3] turned out to be 1.9.
As for `OC1(c2ccc(F)cc2)c2ccccc2C2=NCCCN21` (stereo not given), the IC50 turned out to be 3.2 nM in assay [1] and 8.5 nM in assay [2].
On to `OC1(c2ccc(Cl)c(Cl)c2)c2ccccc2C2=NCCN21` (stereo not given), for which the IC50 in assay [1] is 2.5 nM; in assay [2], 1.4 nM. Further, the Uptake/Binding ratio in assay [3] amounted to 0.6.
For the compound `OC1(c2ccccc2F)c2ccccc2C2=NCCCN21` (stereo not given), the results for the IC50 in assay [1] and in assay [2] were 23.2 nM and 89 nM, respectively. Moreover, the Uptake/Binding ratio in assay [3] is 3.8.
The like results for `OC1(c2ccc(Cl)cc2Cl)c2ccccc2C2=NCCN21` (stereo not given) were, in that order, 76.5 nM, 92 nM and 1.2.
As to `OC1(c2ccc(Cl)cc2)c2ccccc2C2=NCCCCN21` (stereo not given), the IC50 in assay [4] is 1250 nM; in assay [1], 1.5 nM; in assay [2], 3.4 nM. Besides, the Uptake/Binding ratio in assay [3] was 2.3.
On to `OC1(c2ccc(Cl)cc2)c2ccccc2C2=NCCCN21` (stereo not given), for which the inhibition in assay [5] came out at 62.8%. Also, the IC50 in assay [4] stood at 1040 nM; in assay [1], 1.7 nM; in assay [2], 1.4 nM. Also, in assay [3], the Uptake/Binding ratio was determined as 0.8.
For the compound `OC1(c2ccccc2)c2cc(F)ccc2C2=NCCN21` (stereo not given), the IC50 worked out at 29.7 nM in assay [1] and 78 nM in assay [2]. For the same compound, in assay [3], the Uptake/Binding ratio was determined as 2.6.
In assay [6], `OC1(c2ccc(Cl)cc2)c2ccccc2C2=NCCN21` (stereo not given) [MAZINDOL] yielded an inhibition of 60%. In assay [7], this compound came in with an IC50 of 231 nM.
`OC1(c2ccccc2)c2cc(Cl)ccc2C2=NCCN21` (stereo not given): the results for the IC50 in assay [1] and in assay [2] were 86.4 nM and 55 nM, respectively. In assay [3], the Uptake/Binding ratio is 0.6.
Regarding `CC1(C)CN=C2c3ccccc3C(O)(c3ccc(Cl)cc3)N2C1` (stereo not given), the IC50 in assay [1] stood at 6.3 nM; in assay [2], 1.7 nM. In assay [3], the Uptake/Binding ratio was found to be 0.3.
The like results for `OC1(c2ccc(Br)cc2)c2ccccc2C2=NCCN21` (stereo not given) were, in that order, 2.6 nM, 8.6 nM and 3.3.
The like results for `OC1(c2cccc(F)c2)c2ccccc2C2=NCCCN21` (stereo not given) were, in that order, 2 nM, 3.1 nM and 1.6.
The corresponding values for `OC1(c2ccc(I)cc2)c2ccccc2C2=NCCN21` (stereo not given) are 17.2 nM, 14 nM and 0.8.
For `OC1(c2ccc(F)cc2)c2cc(Cl)ccc2C2=NCCN21` (stereo not given), the IC50 in assay [1] was found to be 52.8 nM; in assay [2], 53 nM. Besides, in assay [3], the Uptake/Binding ratio came to 1.
As for `OC1(c2ccc(Cl)cc2)c2cc(Cl)c(Cl)cc2C2=NCCN21` (stereo not given), in assay [1], the IC50 came out at 13.6 nM.
With `OC1(c2ccc(F)cc2)c2ccccc2C2=NCCN21` (stereo not given), the values for the IC50 in assay [1] and in assay [2] were 13.3 nM and 25.4 nM, respectively. In addition, in assay [3], the Uptake/Binding ratio came out at 1.9.
The like results for `OC1(c2ccc(Cl)c(Cl)c2)c2ccccc2C2=NCCCCN21` (stereo not given) were, in that order, 1.7 nM, 0.26 nM and 0.2.
The corresponding values for `OC1(c2ccccc2)c2ccccc2C2=NCCCN21` (stereo not given) are 5.8 nM, 18 nM and 3.1.
The corresponding values for `OC1(c2cccc(Cl)c2)c2ccccc2C2=NCCN21` (stereo not given) are 4.3 nM, 9.2 nM and 2.1.
As for `CC1(C)CN2C(=N1)c1ccccc1C2(O)c1ccc(Cl)cc1` (stereo not given), the figures for the IC50 in assay [1] and in assay [8] were 50.4 nM and 106 nM, respectively.
`OC1(c2ccc(Cl)cc2)c2cc(F)ccc2C2=NCCN21` (stereo not given): the IC50 was 6.5 nM in assay [1] and 15 nM in assay [2]. Also, in assay [3], the Uptake/Binding ratio was 2.3.
The corresponding values for `OC1(c2cccc(Cl)c2)c2ccccc2C2=NCCCN21` (stereo not given) are 1 nM, 1.3 nM and 1.3.
On to `OC1(c2ccccc2)c2c(Cl)cccc2C2=NCCN21` (stereo not given), for which the values for the IC50 in assay [1] and in assay [2] were 57.2 nM and 58 nM, respectively.
Consider `OC1(c2ccccc2Cl)c2ccccc2C2=NCCN21` (stereo not given), for which the IC50 turned out to be 294 nM in assay [1] and 770 nM in assay [2]. Besides, in assay [3], the Uptake/Binding ratio amounted to 2.6.

One may read the IC50 as the concentration needed to halve the response being measured. For orientation: inhibition means the drop in the measured response relative to a control, in per cent. Read a high inhibition as a response far below the control.
